Test results as given in ChEMBL document CHEMBL4257504, “Tricyclic xanthine derivatives containing a basic substituent: adenosine receptor affinity and drug-related properties” (Medchemcomm, 2018).
In brackets after ≈: the same amount, converted by molar mass.

Experiments:
Adenosine receptor A2b [1] = target: T1, Adenosine receptor A2b (Homo sapiens, UniProt P29275); experiment: […] from human adenosine A2B receptor expressed in CHO cell membranes; details: in the assay text read “[3H]PSB-603” for “[3H]PSB-602”
T1 sequence (P29275 whole entry): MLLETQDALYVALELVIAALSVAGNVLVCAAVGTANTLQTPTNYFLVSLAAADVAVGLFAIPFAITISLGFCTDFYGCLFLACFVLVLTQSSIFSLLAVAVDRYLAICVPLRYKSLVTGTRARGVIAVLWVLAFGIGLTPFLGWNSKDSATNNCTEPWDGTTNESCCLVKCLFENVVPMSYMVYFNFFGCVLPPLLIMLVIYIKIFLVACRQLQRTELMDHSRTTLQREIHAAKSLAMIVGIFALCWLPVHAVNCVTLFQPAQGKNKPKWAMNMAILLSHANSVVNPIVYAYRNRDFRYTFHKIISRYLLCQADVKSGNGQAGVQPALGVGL
How it was run: (§1)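 Membranes from CHO cells recombinantly expressing human A2B or A3 receptor. Radioligands are [3H]PSB-603 for A2B and [3H]PSB-11 for A3. Competition curves use six to ten test-compound concentrations spanning three orders of magnitude, with at least three independent experiments.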

Adenosine receptor A2a = Adenosine receptor A2a (Rattus norvegicus, UniProt P30543); experiment: Displacement of [3H]MSX-2 from adenosine A2A receptor in rat brain striatal membranes; type: cell membranes, Striatum, Membrane
How it was run: (§2)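 Membrane radioligand binding: A1 in rat brain cortical membranes and A2A in rat brain striatal membranes, with human A1 and A2A in recombinant CHO cell membranes. Radioligands are [3H]CCPA for A1 and [3H]MSX-2 for A2A. Full concentration-inhibition curves use six to ten concentrations spanning three orders of magnitude, with at least three independent experiments.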

Adenosine receptor A3 = target: T2, Adenosine receptor A3 (Homo sapiens, UniProt P0DMS8); experiment: Displacement of [3H]PSB-11 from human adenosine A3 receptor expressed in CHO cell membranes; how it was run: as §1
T2 sequence (P0DMS8 whole entry): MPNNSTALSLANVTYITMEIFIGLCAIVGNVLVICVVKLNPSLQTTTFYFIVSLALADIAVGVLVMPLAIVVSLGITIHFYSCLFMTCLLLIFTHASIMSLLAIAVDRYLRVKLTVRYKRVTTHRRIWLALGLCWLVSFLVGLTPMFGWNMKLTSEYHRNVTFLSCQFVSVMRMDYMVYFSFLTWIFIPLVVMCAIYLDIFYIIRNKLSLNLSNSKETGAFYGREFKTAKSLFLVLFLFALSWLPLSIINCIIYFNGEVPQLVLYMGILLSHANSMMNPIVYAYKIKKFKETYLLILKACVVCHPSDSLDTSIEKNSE

Adenosine receptor A1 = target: T3, Adenosine receptor A1 (Rattus norvegicus, UniProt P25099); experiment: Displacement of [3H]CCPA from adenosine A1 receptor in rat brain cortical membranes; type: cell membranes; how it was run: as §2
T3 sequence (P25099 whole entry): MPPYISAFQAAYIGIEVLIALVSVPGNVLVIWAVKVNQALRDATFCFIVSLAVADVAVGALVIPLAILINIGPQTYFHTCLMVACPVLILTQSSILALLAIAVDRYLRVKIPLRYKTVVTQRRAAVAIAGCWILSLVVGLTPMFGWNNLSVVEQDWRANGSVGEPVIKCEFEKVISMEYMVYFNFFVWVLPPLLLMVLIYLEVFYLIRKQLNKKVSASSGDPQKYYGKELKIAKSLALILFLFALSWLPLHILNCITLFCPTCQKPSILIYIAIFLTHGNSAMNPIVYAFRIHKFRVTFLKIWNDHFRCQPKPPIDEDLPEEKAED

Adenosine receptor A2b [2] = target: T1, Adenosine receptor A2b; experiment: Displacement of [3H]PSB-603 from human adenosine A2B receptor expressed in CHO cell membranes
[3] = target: T4, Adenosine receptor A1 (Rattus norvegicus) (UniProt P25099); experiment: Displacement of [3H]CCPA from adenosine A1 receptor in rat brain cortical membranes at 1 uM relative to control; type: cell membranes
T4 sequence (whole entry): T3 sequence (P25099 whole entry)

[4] = target: T5, Adenosine receptor A2b (Homo sapiens) (UniProt P29275); experiment: Displacement of [3H]PSB-603 from human adenosine A2B receptor expressed in CHO cell membranes at 1 uM relative to control
T5 sequence (whole entry): T1 sequence (P29275 whole entry)

[5] = target: T6, Adenosine receptor A3 (Homo sapiens) (UniProt P0DMS8); experiment: Displacement of [3H]PSB-11 from human adenosine A3 receptor expressed in CHO cell membranes at 1 uM relative to control
T6 sequence (whole entry): T2 sequence (P0DMS8 whole entry)

[6] = Solubility of compound in water after over night incubation by UV spectroscopic method; type: physicochemical
How it was run: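 Compound (10 mg, basic form) is suspended in 2 mL water, boiled 5 min, left overnight at 20 °C and filtered. The filtrate is diluted 10–80-fold in MeOH and read by UV in 90% MeOH/H2O. Concentration comes from seven-point standard curves (10^-3 to 10^-1 mg/mL) by linear regression, multiplied by the dilution factor.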

Sequence of Adenosine receptor A2a (P30543 whole entry): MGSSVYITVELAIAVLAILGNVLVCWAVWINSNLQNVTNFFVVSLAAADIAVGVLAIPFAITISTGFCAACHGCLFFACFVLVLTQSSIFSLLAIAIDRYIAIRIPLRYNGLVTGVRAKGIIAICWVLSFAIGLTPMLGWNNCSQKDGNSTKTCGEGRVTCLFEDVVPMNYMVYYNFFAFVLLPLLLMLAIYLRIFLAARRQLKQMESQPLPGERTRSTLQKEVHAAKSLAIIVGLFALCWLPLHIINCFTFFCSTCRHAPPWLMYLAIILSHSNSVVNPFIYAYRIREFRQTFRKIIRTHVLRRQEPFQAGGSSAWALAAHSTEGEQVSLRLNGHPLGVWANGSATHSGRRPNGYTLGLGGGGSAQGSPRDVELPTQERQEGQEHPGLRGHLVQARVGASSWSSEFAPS

CCCCn1c(=O)c2c(nc3n2CCCN3CCc2ccc(OCC(=O)NCCCn3ccnc3)cc2)n(CCCC)c1=O
Ki (Adenosine receptor A2b [1]): 275 nM | Ki (Adenosine receptor A2a): 569 nM | Ki (Adenosine receptor A3): 868 nM | Ki (Adenosine receptor A1): 194 nM

CCCn1c(=O)c2c(nc3n2CCCN3CCc2ccc(OCC(=O)NCCCNC3CCCCC3)cc2)n(CCC)c1=O
Ki (Adenosine receptor A2a): 335 nM | Ki (Adenosine receptor A2b [2]): 306 nM | Ki (Adenosine receptor A3): 458 nM | Ki (Adenosine receptor A1): 145 nM

CCCn1c(=O)c2c(nc3n2CCCN3CCc2ccc(OCC(=O)NCc3ccccc3)cc2)n(CCC)c1=O
Ki (Adenosine receptor A2b [1]): > 1000 nM | Ki (Adenosine receptor A2a): 3230 nM | inhibition [3]: 26% | inhibition [4]: 22% | inhibition [5]: 34% | Ki (Adenosine receptor A3): > 1000 nM | Ki (Adenosine receptor A1): > 10000 nM

CCCn1c(=O)c2c(nc3n2CCCN3CCc2ccc(OCC(=O)NCc3cccc(Cl)c3)cc2)n(CCC)c1=O
Ki (Adenosine receptor A2b [1]): > 1000 nM | Ki (Adenosine receptor A2a): 807 nM | inhibition [4]: 22% | Ki (Adenosine receptor A3): 572 nM | Ki (Adenosine receptor A1): 1370 nM

CCCCn1c(=O)c2c(nc3n2CCCN3CCc2ccc(OCC(=O)NCCN(CC)CC)cc2)n(CCCC)c1=O
Ki (Adenosine receptor A2a): 242 nM | solubility [6]: 189 µM (≈ 113 µg/mL) | Ki (Adenosine receptor A2b [2]): 113 nM | Ki (Adenosine receptor A3): 155 nM | Ki (Adenosine receptor A1): 50.7 nM

CCCn1c(=O)c2c(nc3n2CCCN3CCc2ccc(OCC(=O)NCCCN3CCCC3)cc2)n(CCC)c1=O
Ki (Adenosine receptor A2b [1]): 452 nM | Ki (Adenosine receptor A2a): 320 nM | inhibition [5]: 33% | Ki (Adenosine receptor A3): > 1000 nM | Ki (Adenosine receptor A1): 146 nM

CCCn1c(=O)c2c(nc3n2CCCN3CCc2ccc(OCC(=O)NCCCn3ccnc3)cc2)n(CCC)c1=O
Ki (Adenosine receptor A2b [1]): 862 nM | Ki (Adenosine receptor A2a): 637 nM | Ki (Adenosine receptor A3): 1000 nM | Ki (Adenosine receptor A1): 605 nM

CCCn1c(=O)c2c(nc3n2CCCN3CCc2ccc(OCC(=O)NCc3ccc(F)cc3)cc2)n(CCC)c1=O
Ki (Adenosine receptor A2b [1]): > 1000 nM | Ki (Adenosine receptor A2a): 1360 nM | inhibition [3]: 37% | inhibition [4]: 31% | inhibition [5]: 41% | Ki (Adenosine receptor A3): > 1000 nM | Ki (Adenosine receptor A1): > 10000 nM

CCCn1c(=O)c2c(nc3n2CCCN3CCc2ccc(OCC(=O)NCCN3CCCC3)cc2)n(CCC)c1=O
Ki (Adenosine receptor A2a): 551 nM | Ki (Adenosine receptor A2b [2]): 193 nM | Ki (Adenosine receptor A3): 509 nM | Ki (Adenosine receptor A1): 113 nM

CCCCn1c(=O)c2c(nc3n2CCCN3CCc2ccc(OCC(=O)NCCCNC3CCCCC3)cc2)n(CCCC)c1=O
Ki (Adenosine receptor A2b [1]): 215 nM | Ki (Adenosine receptor A2a): 1250 nM | Ki (Adenosine receptor A3): 353 nM | Ki (Adenosine receptor A1): 118 nM

CCCn1c(=O)c2c(nc3n2CCCN3CCc2ccc(OCC(=O)NCCc3ccccn3)cc2)n(CCC)c1=O
Ki (Adenosine receptor A2b [1]): > 1000 nM | Ki (Adenosine receptor A2a): 1360 nM | inhibition [4]: 39% | inhibition [5]: 31% | Ki (Adenosine receptor A3): > 1000 nM | Ki (Adenosine receptor A1): 563 nM

CCCCn1c(=O)c2c(nc3n2CCCN3CCc2ccc(OCC(=O)NCc3cccc(Cl)c3)cc2)n(CCCC)c1=O
Ki (Adenosine receptor A2b [1]): > 1000 nM | Ki (Adenosine receptor A2a): 6520 nM | inhibition [4]: 18% | inhibition [5]: 42% | Ki (Adenosine receptor A3): > 1000 nM | Ki (Adenosine receptor A1): 684 nM

CCCCn1c(=O)c2c(nc3n2CCCN3CCc2ccc(OCC(=O)NCc3ccc(Cl)cc3)cc2)n(CCCC)c1=O
Ki (Adenosine receptor A2b [1]): > 1000 nM | Ki (Adenosine receptor A2a): 7310 nM | inhibition [4]: 31% | inhibition [5]: 23% | Ki (Adenosine receptor A3): > 1000 nM | Ki (Adenosine receptor A1): 593 nM

CCCCn1c(=O)c2c(nc3n2CCCN3CCc2ccc(OCC(=O)NCCN3CCOCC3)cc2)n(CCCC)c1=O
Ki (Adenosine receptor A2b [1]): 298 nM | Ki (Adenosine receptor A2a): 671 nM | inhibition [5]: 46% | Ki (Adenosine receptor A3): > 1000 nM | Ki (Adenosine receptor A1): 181 nM

CCCn1c(=O)c2c(nc3n2CCCN3CCc2ccc(OCC(=O)NCCc3ccc(S(N)(=O)=O)cc3)cc2)n(CCC)c1=O
Ki (Adenosine receptor A2b [1]): > 1000 nM | Ki (Adenosine receptor A2a): 1870 nM | inhibition [3]: 45% | inhibition [4]: 30% | inhibition [5]: 28% | Ki (Adenosine receptor A3): > 1000 nM | Ki (Adenosine receptor A1): 10000 nM

CCCn1c(=O)c2c(nc3n2CCCN3CCc2ccc(OCC(=O)NCCN(CC)CC)cc2)n(CCC)c1=O
Ki (Adenosine receptor A2b [1]): 179 nM | Ki (Adenosine receptor A2a): 271 nM | solubility [6]: 1080 µM (≈ 615 µg/mL) | Ki (Adenosine receptor A3): 508 nM | Ki (Adenosine receptor A1): 120 nM

CCCn1c(=O)c2c(nc3n2CCCN3CCc2ccc(OCC(=O)NCCCN(CC)CC)cc2)n(CCC)c1=O
Ki (Adenosine receptor A2a): 303 nM | solubility [6]: 823 µM (≈ 479 µg/mL) | Ki (Adenosine receptor A2b [2]): 340 nM | inhibition [5]: 36% | Ki (Adenosine receptor A3): > 1000 nM | Ki (Adenosine receptor A1): 136 nM

CCCCn1c(=O)c2c(nc3n2CCCN3CCc2ccc(OCC(=O)NCc3cccc(OC)c3)cc2)n(CCCC)c1=O
Ki (Adenosine receptor A2b [1]): > 1000 nM | Ki (Adenosine receptor A2a): 1630 nM | inhibition [4]: 41% | inhibition [5]: 41% | Ki (Adenosine receptor A3): > 1000 nM | Ki (Adenosine receptor A1): 1590 nM

CCCCn1c(=O)c2c(nc3n2CCCN3CCc2ccc(OCC(=O)NCc3ccccc3)cc2)n(CCCC)c1=O
Ki (Adenosine receptor A2b [1]): 578 nM | Ki (Adenosine receptor A2a): 1290 nM | Ki (Adenosine receptor A3): 602 nM | Ki (Adenosine receptor A1): 320 nM

CCCn1c(=O)c2c(nc3n2CCCN3CCc2ccc(OCC(=O)NCCN3CCOCC3)cc2)n(CCC)c1=O
Ki (Adenosine receptor A2b [1]): 911 nM | Ki (Adenosine receptor A2a): 1120 nM | inhibition [5]: 21% | Ki (Adenosine receptor A3): > 1000 nM | Ki (Adenosine receptor A1): 509 nM

CCCCn1c(=O)c2c(nc3n2CCCN3CCc2ccc(OCC(=O)NCCc3ccc(S(N)(=O)=O)cc3)cc2)n(CCCC)c1=O
Ki (Adenosine receptor A2b [1]): > 1000 nM | Ki (Adenosine receptor A2a): 2270 nM | inhibition [3]: 27% | inhibition [4]: 31% | inhibition [5]: 23% | Ki (Adenosine receptor A3): > 1000 nM | Ki (Adenosine receptor A1): > 10000 nM

CCCCn1c(=O)c2c(nc3n2CCCN3CCc2ccc(OCC(=O)NCCc3ccccn3)cc2)n(CCCC)c1=O
Ki (Adenosine receptor A2b [1]): > 1000 nM | Ki (Adenosine receptor A2a): 1070 nM | inhibition [4]: 39% | inhibition [5]: 44% | Ki (Adenosine receptor A3): > 1000 nM | Ki (Adenosine receptor A1): 382 nM
